Reference: PMC9605878 (Cell Chemical Biology, 2022)
≈ marks a conversion by molar mass, not a printed value. Like-named read-outs stand apart in the source and are kept apart here.

How the values were obtained:
[1] = test system: S. aureus strain USA300 JE2; test: Membrane permeabilization; format: cell-based, Staphylococcus aureus; details: 10 μM, relative to nisin 0.6 μM
Summary of the method: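 USA300 JE2 grown overnight in CYGP, washed in 100 mM phosphate buffer pH 7, resuspended to OD600 0.1 and exposed to test compound for 1 h at 37°C. Nisin (0.6 μM) used as positive control. Cell-free supernatant ATP measured by luminescence kit. For PI uptake, cells held in phosphate buffer pH 7 with PI (10 μg/ml), 10 min dark at RT, washed, then read (ex 575/em 630 nm). Mean of three experiments ±SD.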

S. aureus strain RN6390B = test: S. aureus MIC, broth microdilution; format: cell-based, Staphylococcus aureus
Summary of the method: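 Broth microdilution MIC in Müller–Hinton broth at 37°C; S. aureus also tested in MHB containing 10% FBS.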

Staphylococcal cells = test: Dissipation of transmembrane potential; format: cell-based, Staphylococcus aureus; details: 10 μM test compound
Summary of the method: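 Staphylococcal cells suspended in 50 mM potassium phosphate buffer, pH 7, with 5 μM DiSC3(5). Fluorescence (ex 650, em 680 nm) monitored over 200 s. Test compound (10 μM) added once signal stabilised. Valinomycin (5 μM) then added for complete depolarisation. Novobiocin and chloramphenicol (10 μg/ml) served as negative controls. Three independent repeats, representative traces.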

S. aureus membranes [2] = test: Membrane dipole potential; format: binding, Staphylococcus aureus; details: for change in membrane dipole potential: fixed concentration 40 μM, fluorescence ratio R(460/520)
Summary of the method: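 Isolated S. aureus membranes labelled with the dipole-potential probe di-8-ANEPPS. Dipole potential change followed as fluorescence ratio R(460/520), at a fixed 40 μM per compound. Kd obtained from binding curves versus compound concentration by the dual-wavelength ratiometric method, with methanol included. Mean of three independent experiments ±SD.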

S. aureus membranes [3] = details: read-out: Kd (membrane-active agent); ref Murray et al., 2014; cited from earlier work
[4] = test system: P. aeruginosa PAO1 in mixed biofilm with S. aureus SH1000; test: Mixed-species biofilm, P. aeruginosa component; format: cell-based, Pseudomonas aeruginosa; details: tobramycin alone (100 μg/mL, 4 h)
Summary of the method: (§1)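 GFP-tagged S. aureus SH1000 and mCherry-tagged P. aeruginosa PAO1 grown 16 h in RPMI-1640, diluted 1:100, regrown to OD600 ~0.5, then diluted to OD600 0.1 and 0.01 respectively. S. aureus seeded on glass coverslips for 1 h static, then P. aeruginosa added (10:1). Test compound (100 μM) or DMSO added; 48 h at 37°C. Where required, tobramycin (100 μg/mL) added for a further 4 h. Confocal imaging, biomass quantified per species; 3 experiments ±SD.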

[5] = test system: S. aureus SH1000 in mixed biofilm with P. aeruginosa PAO1; test: Mixed-species biofilm, S. aureus component; format: cell-based, Staphylococcus aureus; details: tobramycin alone (100 μg/mL, 4 h)
Summary of the method: as §1

Chrome azurol S = format: physicochemical; details: 50 μM, PBS pH 7.4
Summary of the method: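 PBS (pH 7.4) with test compound (50 μM), or without it as reference, mixed with an equal volume of CAS assay solution. A630 read after 15 min at room temperature. Siderophore units = […].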

PqsR = details: read-out: PqsR IC50; ref Ilangovan et al., 2013; cited from earlier work
[6] = test system: defibrinated rabbit red blood cells; test: Haemolytic activity; format: cell-based
Summary of the method: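 Defibrinated rabbit blood incubated in PBS for 60 min with test compound or Triton X-100 (positive control). Samples pelleted and supernatant A543 measured. Percent haemolysis calculated relative to the Triton X-100 control.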

[7] = S. aureus RN6390B, broth microdilution

SMILES: CCCCCCCCCc1nc2cc(Cl)ccc2c(=O)n1CCCCN [Compound 35, 3-(4-Aminobutyl)-7-chloro-2-n-nonylquinazolin-4(3H)-one]
- cellular ATP loss and PI uptake [1]: significant cellular ATP loss alongside the reciprocal uptake of PI
- MIC (S. aureus strain RN6390B; Staphylococcus aureus, RN6390B): 12.5 µM (≈ 4.72 µg/mL)
- DiSC3(5) fluorescence / transmembrane potential (Staphylococcal cells): increase in fluorescence
- change in membrane dipole potential (S. aureus membranes [2]): greatest changes in dipole potential
- Kd (S. aureus membranes [2]; read-out: Kd (membrane binding), binding curves, di-8-ANEPPS): 5.2 ± 0.3 µM

SMILES: CCCCCCCc1nc2ccccc2c(=O)[nH]1 [Compound 1]
- MIC (S. aureus strain RN6390B; [7]): >100 µM

SMILES: Cc1nc2ccccc2c(=O)n1N [Compound 17, 3-Amino-2-methylquinazolin-4(3H)-one]
- MIC (S. aureus strain RN6390B; Staphylococcus aureus, RN6390B): > 100 µM

SMILES: CCCCCCCCCCCCCC(=O)C1=C(O)COC1=O [Compound C14-TOA, 3-tetradecanoyltetronic acid]
- Kd (S. aureus membranes [3]): 4 µM

SMILES: CCCCCCCc1nc2ccccc2c(=O)n1N [Compound 8]
- MIC (S. aureus strain RN6390B; [7]): >100 µM

SMILES: CCCCCCCCCc1[nH]c2ccccc2c(=O)c1O [Compound C9-PQS, reference compound]
- change in membrane dipole potential (S. aureus membranes [2]): little impact

SMILES: CCCCCCCCCc1nc2cc(F)ccc2c(=O)n1N [Compound 18]
- MIC (S. aureus strain RN6390B; [7]): >100 µM

SMILES: NC[C@H]1O[C@H](O[C@H]2[C@H](O)[C@@H](O[C@H]3O[C@H](CO)[C@@H](O)[C@H](N)[C@H]3O)[C@H](N)C[C@@H]2N)[C@H](N)C[C@@H]1O [tobramycin]
- reduction of P. aeruginosa biomass [4]: ~60%
- S. aureus biomass [5]: clearly protected

SMILES: CCCCCCCc1[nH]c2ccccc2c(=O)c1O [PQS, 2-Heptyl-3-hydroxy-4(1H)-quinolone]
- iron-chelating properties (Chrome azurol S): sequestered iron

SMILES: CCCCCc1nc2ccccc2c(=O)n1N [Compound 7]
- MIC (S. aureus strain RN6390B; [7]): >100 µM

SMILES: CCCCCCCCCc1nc2cc(Cl)ccc2c(=O)[nH]1 [Compound 4, 7-Chloro-2-n-nonylquinazolin-4(3H)-one]
- MIC (S. aureus strain RN6390B; Staphylococcus aureus, RN6390B): > 100 µM

SMILES: CCCCCCCCCc1nc2cc(Cl)ccc2c(=O)n1CCO [Compound 45, 7-Chloro-3-(2-hydroxyethyl)-2-n-nonylquinazolin-4(3H)-one]
- MIC (S. aureus strain RN6390B; [7]): >100 µM
- MIC (S. aureus strain RN6390B; Staphylococcus aureus, RN6390B): > 100 µM

SMILES: CCCCCCCC1Nc2ccccc2S(=O)(=O)N1 (stereo not shown) [Compound 5, 3-n-Heptyl-3,4-dihydro-2H-benzo[e][1,2,4]thiadiazine 1,1-dioxide]
- S. aureus growth-inhibitory activity (S. aureus strain RN6390B): inactive
- MIC (S. aureus strain RN6390B; Staphylococcus aureus, RN6390B): > 100 µM

SMILES: CCCCCCCCCC1Nc2ccccc2S(=O)(=O)N1 (stereo not shown) [Compound 6, 3-n-Nonyl-3,4-dihydro-2H-benzo[e][1,2,4]thiadiazine 1,1-dioxide]
- S. aureus growth-inhibitory activity (S. aureus strain RN6390B): inactive
- MIC (S. aureus strain RN6390B; Staphylococcus aureus, RN6390B): > 100 µM

SMILES: CCCCCCCCCc1nc2cc(F)ccc2c(=O)n1OC [Compound 39]
- MIC (S. aureus strain RN6390B; [7]): >100 µM

SMILES: CCCCCCCCCc1nc2cc(Cl)ccc2c(=O)n1N [Compound 19]
- IC50 (PqsR): 5 µM
- MIC (S. aureus strain RN6390B; [7]): >100 µM
- hemolytic activity [6]: not hemolytic
- DiSC3(5) fluorescence / transmembrane potential (Staphylococcal cells): does not increase fluorescence
- change in membrane dipole potential (S. aureus membranes [2]): increased

SMILES: CCCCCCCCCc1nc2ccccc2c(=O)[nH]1 [Compound 2]
- MIC (S. aureus strain RN6390B; [7]): >100 µM
- change in membrane dipole potential (S. aureus membranes [2]): little impact

SMILES: CCCCCCCCCc1nc2cc(F)c(F)cc2c(=O)n1N [Compound 22]
- MIC (S. aureus strain RN6390B; [7]): >100 µM
